Laboratory results published in ChEMBL document CHEMBL1155242, “Radiolabeled 5-iodo-3'-O-(17beta-succinyl-5alpha-androstan-3-one)-2'-deoxyuridine and its 5'-monophosphate for imaging and therapy of androgen receptor-positive cancers: synthesis and biological evaluation” (J Med Chem, 2009).

Assays:
LNCaP [1] = experiment: Cellular uptake in nonproliferating human LNCAP cells expressing androgen receptor after 48 hrs by gamma counting in presence of 1 uM DHT relative to uptake in absence of DHT; format: ADME, cell-based
LNCaP [2] = experiment: Cytotoxicity against human LNCAP cells expressing androgen receptor assessed as drug level required to reduce viable cell count to 37% after 48 hrs; format: functional
In short: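 LNCaP human prostate cancer cells were grown for 48 h with the 125I-labelled compound in the medium, and cell survival was then determined. D37 was expressed as the extracellular concentration in μCi/mL.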

[3] = molecular target: T1, Sex hormone-binding globulin (Oryctolagus cuniculus, UniProt P15196); experiment: Binding affinity to rabbit sex hormone binding globulin at 10 to 20 uCi/mL after 60 mins by size-exclusion HPLC analysis; format: ADME; details: 1 h
T1 sequence (P15196 whole entry): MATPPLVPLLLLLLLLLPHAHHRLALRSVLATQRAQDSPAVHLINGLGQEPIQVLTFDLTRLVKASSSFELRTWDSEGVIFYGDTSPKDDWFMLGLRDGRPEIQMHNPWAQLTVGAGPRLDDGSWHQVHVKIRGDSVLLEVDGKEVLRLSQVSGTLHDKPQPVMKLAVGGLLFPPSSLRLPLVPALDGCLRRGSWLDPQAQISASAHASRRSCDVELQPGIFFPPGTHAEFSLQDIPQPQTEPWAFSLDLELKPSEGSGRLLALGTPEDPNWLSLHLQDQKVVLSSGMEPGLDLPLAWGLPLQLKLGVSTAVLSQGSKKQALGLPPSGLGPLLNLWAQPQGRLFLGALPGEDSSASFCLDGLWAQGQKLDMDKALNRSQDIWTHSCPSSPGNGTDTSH
In short: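 Radioligand incubated 60 min in rabbit serum; size-exclusion HPLC as for SHBG binding (phosphate/Na2SO4 pH 6.8, then CH3CN gradient) for SHBG-bound peak, with extracts run on C18 for intact compound.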

[4] = Stability in rabbit serum assessed as half life at 10 to 20 uCi/mL by reversed phase HPLC analysis; format: ADME, cell-free, Oryctolagus cuniculus
In short: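 The compound was incubated with rabbit or human serum at ambient temperature, and aliquots were taken at 1, 5 and 24 h. Aliquots were run on size-exclusion HPLC (TSK3000; 0.1 M potassium phosphate/0.1 M Na2SO4, pH 6.8, then an acetonitrile gradient). Extracts were run on C18 reversed-phase HPLC (water/acetonitrile with 0.07% TFA). Half-lives came from a monoexponential fit.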

[5] = Stability in human OVCAR-3 cells expressing androgen receptor assessed as half life at 0.01 to 5 uCi/mL by silica gel instant thin layer chromatography; format: ADME, cell-based
OVCAR-3 = experiment: Antitumor activity against human OVCAR-3 cells xenografted in athymic NCr mouse assessed as number of nonadherent cancer cells in peritoneum at 180 uCi, ip administered 9 days after tumor implantation as six fractionated doses every 4 days measured after 2 weeks of last dose by gamma counting; format: functional
In short: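 OVCAR-3 ip xenografts in athymic mice; six fractionated ip doses every 4 days, total 180 μCi/mouse, with PBS or vehicle ip controls. Nonadherent tumor cells recovered by peritoneal lavage at necropsy, counted and pellet-weighed.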

[6] = Ratio of drug level in tumor to kidney in athymic NCr mouse xenografted with human OVCAR-3 cells at 180 uCi, ip administered 9 days after tumor implantation as six fractionated doses every 4 days measured after 24 hrs by gamma counting; format: ADME, organism-based; details: in vivo
[7] = Ratio of drug level in tumor to uterus in athymic NCr mouse xenografted with human OVCAR-3 cells at 180 uCi, ip administered 9 days after tumor implantation as six fractionated doses every 4 days measured after 24 hrs by gamma counting; format: ADME, organism-based; details: in vivo

Compound | Drug uptake (LNCaP [1]) [%] | Activity (LNCaP [2]) [uCi/ml] | Activity [3] | t1/2 [4] [days] | half-life [5] [days] | Activity (OVCAR-3) | Ratio [6] | Ratio [7]
C[C@]12CCC(=O)C[C@@H]1CC[C@@H]1[C@@H]2CC[C@]2(C)[C@@H](OC(=O)CCC(=O)O[C@H]3C[C@H](n4cc([125I])c(=O)[nH]c4=O)O[C@@H]3COP(=O)(O)O)CC[C@@H]12 | 30 | 1.7 |  |  |  |  |  | 
C[C@]12CCC(=O)C[C@@H]1CC[C@@H]1[C@@H]2CC[C@]2(C)[C@@H](OC(=O)CCC(=O)O[C@H]3C[C@H](n4cc([125I])c(=O)[nH]c4=O)O[C@@H]3CO)CC[C@@H]12 |  |  | Active | 0.238 | 60 | 1250000000 | 79.1 | 29.9
